Reference: ChEMBL document CHEMBL4385599, “Neutral sphingomyelinase 2 inhibitors based on the 4-(1H-imidazol-2-yl)-2,6-dialkoxyphenol scaffold” (Eur J Med Chem, 2019)

Experiments:
Homo sapiens [1] = species: Homo sapiens; test: Selectivity index, ratio of IC50 for choline oxidase (unknown origin) to IC50 for Inhibition of human recombinant nSMase expressed in HEK293 cells; assay type: cell-based
Homo sapiens [2] = species: Homo sapiens; test: Selectivity index, ratio of IC50 for alkaline phosphatase (unknown origin) to IC50 for Inhibition of human recombinant nSMase expressed in HEK293 cells; assay type: cell-based
[3] = Selectivity index, ratio of IC50 for horseradish peroxidase to IC50 for Inhibition of human recombinant nSMase expressed in HEK293 cells; assay type: cell-based
[4] = biological target: T1, Sphingomyelin phosphodiesterase 3 (Homo sapiens, UniProt Q9NY59); test: Inhibition of human recombinant nSMase expressed in HEK293 cells using sphingomyelin as substrate by alkaline phosphatase, choline oxidase and horseradish peroxidase dependent H2O2 detection based fluorescence coupled assay
T1 sequence (Q9NY59 whole entry): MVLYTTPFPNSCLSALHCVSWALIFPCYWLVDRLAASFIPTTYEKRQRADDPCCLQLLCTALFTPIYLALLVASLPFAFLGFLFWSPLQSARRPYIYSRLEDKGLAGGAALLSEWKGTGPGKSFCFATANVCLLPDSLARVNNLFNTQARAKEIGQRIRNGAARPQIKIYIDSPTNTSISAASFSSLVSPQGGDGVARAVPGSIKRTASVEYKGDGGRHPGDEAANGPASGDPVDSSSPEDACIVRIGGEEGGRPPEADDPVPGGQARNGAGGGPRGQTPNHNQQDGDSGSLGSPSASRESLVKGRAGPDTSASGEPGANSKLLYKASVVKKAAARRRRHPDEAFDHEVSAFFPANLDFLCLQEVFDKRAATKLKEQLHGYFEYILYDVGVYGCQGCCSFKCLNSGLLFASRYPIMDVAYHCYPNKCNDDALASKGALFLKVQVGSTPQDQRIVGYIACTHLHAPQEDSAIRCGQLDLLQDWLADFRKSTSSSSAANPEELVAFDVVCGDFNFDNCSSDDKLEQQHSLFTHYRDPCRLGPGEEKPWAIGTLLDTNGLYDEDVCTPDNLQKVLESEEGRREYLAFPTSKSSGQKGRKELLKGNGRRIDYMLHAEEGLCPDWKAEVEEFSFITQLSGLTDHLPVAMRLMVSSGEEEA
Outline: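 Fluorescence-based coupled assay with human recombinant nSMase2, alkaline phosphatase and choline oxidase; IC50 values are mean ± SD of at least three experiments.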

[5] = Metabolic stability in mouse liver microsomes assessed as parent compound remaining at 5 uM in presence of NADPH regenerating system measured after 1 hr by LC/MS/MS method; assay type: ADME, Microsome
[6] = Metabolic stability in human liver microsomes assessed as parent compound remaining in presence of UDPGA at 5 uM measured after 1 hr by LC/MS/MS method; assay type: ADME, Microsome
Outline: (§1)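 Glucuronidation: compound in 50 mM Tris-HCl pH 7.5 with microsomes 0.5 mg/mL, 8 mM MgCl2, 25 μg/mL alamethicin, preincubated at 37 °C; started with UDPGA 2 mM final, triplicate; 60 min; quenched with cold acetonitrile plus internal standard; parent remaining by LC/MS/MS; cofactor-free controls.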

[7] = Metabolic stability in mouse liver microsomes assessed as parent compound remaining in presence of UDPGA at 5 uM measured after 1 hr by LC/MS/MS method; assay type: ADME, Microsome; outline: as §1
[8] = Metabolic stability in human liver microsomes assessed as parent compound remaining at 5 uM in presence of NADPH regenerating system measured after 1 hr by LC/MS/MS method; assay type: ADME, Microsome
[9] = Ratio of drug level in brain to plasma in CD-1 mouse at 10 mg/kg, po measured after 2 hrs by UPLC and LC-MS/MS analysis; assay type: ADME, organism-based
Outline: (§2)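 Male CD-1 mice (25–30 g), single oral gavage 10 mg/kg in 5% DMSO, 5% polysorbate 80, 90% saline; 3 mice per time point, sacrificed at 0.5 and 2 h. Cardiac blood into heparin, plasma by centrifugation; brains flash frozen. Acetonitrile extraction with losartan internal standard; quantified by UPLC–LC-MS/MS against calibration curves in naïve plasma/brain matrix.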

[10] = Drug level in CD-1 mouse treated with at 10 mg/kg, po 4-(4,5-Diisopropyl-1H-imidazol-2-yl)-2,6-dimethoxyphenol hydrochloride assessed as compound formation measured after 2 hrs by UPLC and LC-MS/MS analysis; assay type: ADME, organism-based; details: in vivo; outline: as §2
[11] = biological target: T2, Sphingomyelin phosphodiesterase 3 (Rattus norvegicus, UniProt O35049); test: Inhibition of rat brain neutral sphingomyelinase pre-incubated for 30 mins before p-nitrophenyl/phosphorylcholine substrate addition by spectrophotometry
T2 sequence (O35049 whole entry): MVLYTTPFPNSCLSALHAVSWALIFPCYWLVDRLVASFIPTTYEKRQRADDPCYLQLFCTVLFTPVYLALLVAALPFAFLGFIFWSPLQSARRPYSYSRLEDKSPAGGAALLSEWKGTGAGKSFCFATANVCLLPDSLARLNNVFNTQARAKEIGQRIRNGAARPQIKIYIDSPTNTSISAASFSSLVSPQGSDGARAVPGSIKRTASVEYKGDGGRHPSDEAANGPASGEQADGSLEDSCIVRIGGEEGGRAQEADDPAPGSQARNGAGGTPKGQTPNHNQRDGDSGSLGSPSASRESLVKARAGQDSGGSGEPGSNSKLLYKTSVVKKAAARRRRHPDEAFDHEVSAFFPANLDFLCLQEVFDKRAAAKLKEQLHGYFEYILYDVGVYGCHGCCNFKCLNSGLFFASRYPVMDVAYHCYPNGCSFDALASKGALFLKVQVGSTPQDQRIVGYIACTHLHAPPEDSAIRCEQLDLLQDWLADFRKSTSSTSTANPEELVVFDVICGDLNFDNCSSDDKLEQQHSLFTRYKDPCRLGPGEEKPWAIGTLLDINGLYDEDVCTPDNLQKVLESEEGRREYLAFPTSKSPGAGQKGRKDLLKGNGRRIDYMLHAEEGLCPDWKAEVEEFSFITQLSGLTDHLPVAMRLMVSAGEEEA

SMILES | IC50 [4] [nM] | Stability [5] [%] | Stability [6] [%] | Stability [7] [%] | Stability [8] [%] | BPR [9] [%] | Drug uptake [10] | Ratio IC50 (Homo sapiens [1]) | Ratio IC50 (Homo sapiens [2]) | Ratio IC50 [3] | IC50 [11] [nM]
COc1cc(-c2nc(-c3cccs3)c(-c3cccs3)[nH]2)cc(OC)c1O | – | – | – | – | – | – | – | > 5 | > 5 | > 5 | –
CC(C)(C)Oc1cc(-c2nc(-c3ccccc3)c(-c3cccs3)[nH]2)cc(OC(C)(C)C)c1O | 520 | – | – | – | – | – | – | > 5 | > 5 | > 5 | –
COc1cc(-c2ncc(-c3ccccc3)[nH]2)cc(OC)c1O | – | – | – | – | – | – | – | > 5 | > 5 | > 5 | –
COc1cc(-c2nc(-c3ccccc3)c(-c3cccs3)[nH]2)ccc1O | – | – | – | – | – | – | – | > 5 | > 5 | > 5 | –
Oc1c(OCC(F)(F)F)cc(-c2nc(-c3ccccc3)c(-c3cccs3)[nH]2)cc1OCC(F)(F)F | 70 | > 95 | – | – | 94 | – | – | > 5 | > 5 | > 5 | –
COc1cc(OC)cc(-c2nc(-c3ccccc3)c(-c3cccs3)[nH]2)c1 | – | – | – | – | – | – | – | > 5 | > 5 | > 5 | –
CC(C)Oc1cc(-c2nc(-c3ccccc3)c(-c3cccs3)[nH]2)cc(OC(C)C)c1O | 40 | 4 | – | > 95 | – | – | – | > 5 | > 5 | > 5 | –
Oc1ccc(-c2nc(-c3ccccc3)c(-c3cccs3)[nH]2)cc1 | 2100 | – | – | – | – | – | – | < 5 | < 5 | < 5 | –
COc1cc(-c2nc(C(C)C)c(C(C)C)[nH]2)cc(OC)c1O[C@@H]1O[C@H](C(=O)O)[C@@H](O)[C@H](O)[C@H]1O | – | – | – | – | – | – | Active | – | – | – | –
CCCCc1[nH]c(-c2cc(OC)c(O)c(OC)c2)nc1C | – | – | – | – | – | – | – | > 5 | > 5 | > 5 | –
Oc1c(OC2CCCC2)cc(-c2nc(-c3ccccc3)c(-c3cccs3)[nH]2)cc1OC1CCCC1 | 120 | – | – | – | – | – | – | > 5 | > 5 | > 5 | –
Oc1cccc(-c2nc(-c3ccccc3)c(-c3cccs3)[nH]2)c1 | > 100000 | – | – | – | – | – | – | > 5 | > 5 | > 5 | –
Oc1ccccc1-c1nc(-c2ccccc2)c(-c2cccs2)[nH]1 | > 100000 | – | – | – | – | – | – | > 5 | > 5 | > 5 | –
O=C(/C=C\c1ccc(/C=C\C(=O)Nc2ccc(C3=NCCN3)cc2)cc1)Nc1ccc(C2=NCCN2)cc1 | – | – | – | – | – | – | – | – | – | – | 1000
Oc1c(Cl)cc(-c2nc(-c3ccccc3)c(-c3cccs3)[nH]2)cc1Cl | > 100000 | – | – | – | – | – | – | > 5 | > 5 | > 5 | –

More lines, main results first:

IC50 [4] [nM] | Stability [5] [%] | Stability [6] [%] | Stability [7] [%] | Stability [8] [%] | BPR [9] [%] | Drug uptake [10] | SMILES | Ratio IC50 (Homo sapiens [1]) | Ratio IC50 (Homo sapiens [2]) | Ratio IC50 [3] | IC50 [11] [nM]
20000 | – | – | – | – | – | – | COc1cc(-c2nccs2)cc(OC)c1O | < 5 | < 5 | < 5 | –
40 | – | – | – | – | – | – | COc1cc(-c2nc(-c3ccco3)c(-c3ccco3)[nH]2)cc(OC)c1O | > 5 | > 5 | > 5 | –
130 | – | – | – | – | – | – | COc1cc(-c2nc(-c3ccc(C)cc3)c[nH]2)cc(OC)c1O | > 5 | > 5 | > 5 | –
– | 95 | 50 | 67 | 95 | 17 | – | COc1cc(-c2nc(-c3cccs3)c(-c3ccccc3)[nH]2)cc(OC)c1O | – | – | – | –
70 | 94 | – | – | > 95 | – | – | COc1cc(-c2nc(-c3ccccc3)c(C(C)C)[nH]2)cc(OC)c1O | > 5 | > 5 | > 5 | –
420 | – | – | – | – | – | – | COc1cc(-c2nc3c([nH]2)CCCC3)cc(OC)c1O | < 5 | < 5 | < 5 | –
520 | – | – | – | – | – | – | COc1cc(-c2nc(C)c(C)[nH]2)cc(OC)c1O | < 5 | < 5 | < 5 | –
420 | – | – | – | – | – | – | COc1cc(-c2ncc[nH]2)cc(OC)c1O | > 5 | > 5 | > 5 | –
– | 82 | – | – | 95 | – | – | COc1cc(-c2nc(C)c(-c3ccccc3)[nH]2)cc(OC)c1O | > 5 | > 5 | > 5 | –
20 | 95 | – | – | 73 | – | – | COc1cc(-c2nc(-c3cccs3)c(C)[nH]2)cc(OC)c1O | > 5 | > 5 | > 5 | –
10 | 35 | – | – | – | – | – | CCOc1cc(-c2nc(-c3ccccc3)c(-c3cccs3)[nH]2)cc(OCC)c1O | > 5 | > 5 | > 5 | –
> 100000 | – | – | – | – | – | – | COc1cc(C2=NCCN2)cc(OC)c1O | > 5 | > 5 | > 5 | –
70 | > 95 | – | – | > 95 | – | – | COc1cc(-c2nc(-c3ccc(C)cc3)c(-c3ccc(C)cc3)[nH]2)cc(OC)c1O | > 5 | > 5 | > 5 | –
– | > 95 | – | – | > 95 | – | – | COc1cc(-c2nc(-c3ccccc3)c(-c3ccccc3)[nH]2)cc(OC)c1O | > 5 | > 5 | > 5 | –
> 100000 | – | – | – | – | – | – | COc1cc(-c2nc(-c3ccccc3)c(-c3cccs3)[nH]2)cc(OC)c1OC | > 5 | > 5 | > 5 | –
220 | – | – | – | – | – | – | COc1cc(-c2ncc(C)[nH]2)cc(OC)c1O | < 5 | < 5 | < 5 | –
120 | 75 | – | – | > 95 | – | – | CCc1nc(-c2cc(OC)c(O)c(OC)c2)[nH]c1CC | > 5 | > 5 | > 5 | –
– | 73 | – | – | 75 | – | – | COc1ccc(-c2nc(-c3cc(OC)c(O)c(OC)c3)[nH]c2-c2ccc(OC)cc2)cc1 | > 5 | > 5 | > 5 | –
